Results reported in article PMC9798254 (Protein Science : A Publication of the Protein Society, 2023).

Experiments:
Assay in all cases: coupled photometric phosphate release assay
Type in all cases: biochemical, synthetic construct
Conditions in all cases: 100 mM Tris/HCl pH 7.8, 5 mM MgCl2, 25°C
Anc7 = tested on: Anc7
In short: (§1)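 Ancestral enzyme expressed in E. coli BW25113 (0.5 mM IPTG, overnight at 20°C). Purified by Ni affinity chromatography and size exclusion in 50 mM Tris/HCl pH 7.5, 400 mM NaCl, 2 mM MgCl2. Phosphate release coupled with 0.5 mM inosine, 0.25 U/ml purine nucleoside phosphorylase and 2.5 U/ml xanthine oxidase, at varied substrate concentrations. Reaction started with enzyme. Km fitted to Michaelis–Menten from initial slopes.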

Anc5 = tested on: Anc5
In short: as §1

Anc6 = tested on: Anc6
In short: as §1

SMILES: N[C@H](COP(=O)(O)O)Cc1c[nH]cn1 [HolP]
- Km (Anc7): 122 ± 31 µM
- Km (Anc5): 698 ± 123 µM
- Km (Anc6): 59 ± 12 µM
